Measurements published in ChEMBL document CHEMBL1127478 (J Med Chem, 1994).
pKd: −log10 of the molar value. Each block holds one compound with its values, some of them ahead of it. Residues, ends and D or L forms follow the SMILES beside them.

Tests used:
Rattus norvegicus [1] = species on record: Rattus norvegicus; assay: Inhibition of pressor response to exogenous AVP in the pitched rat preparation; type: functional, organism-based; conditions: read-out: pA2 (converted)
How it was run: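 Pressor test in pitched rats. Reported as the negative decadic log of the effective dose (mol/kg) that reduces the effect of a 1×10^-5 mg AVP dose to the level of […] AVP. Values are mean ± SE.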

Rattus norvegicus [2] = species on record: Rattus norvegicus; assay: In vitro antiuterotonic activity in rat oxytocic bioassay in the absence of Mg2+; type: functional; conditions: read-out: pA2 (converted)
Vasopressin V1 receptor = Vasopressin V1 receptor (Rattus norvegicus, UniProt P48974+P30560); assay: Inhibition of radioligand [3H]AVP binding to V1 receptor in rat liver plasma membrane; type: cell membranes
How it was run: (§1)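 Competition binding with 10 nM [3H]AVP (17.4 Ci/mmol) and varying concentrations of unlabeled peptide. V1 used rat liver plasma membranes prepared by two-phase polymer separation. V2 used bovine kidney inner medulla membranes prepared by differential centrifugation. Kd came from a weighted nonlinear least-squares fit to logistic curves.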

Vasopressin V2 receptor = Vasopressin V2 receptor (Bos taurus, UniProt P48044); assay: Inhibition of radioligand [3H]AVP binding to V2 receptor in bovine kidney inner medulla membrane; how it was run: as §1
Sequence of Vasopressin V2 receptor (P48044 whole entry): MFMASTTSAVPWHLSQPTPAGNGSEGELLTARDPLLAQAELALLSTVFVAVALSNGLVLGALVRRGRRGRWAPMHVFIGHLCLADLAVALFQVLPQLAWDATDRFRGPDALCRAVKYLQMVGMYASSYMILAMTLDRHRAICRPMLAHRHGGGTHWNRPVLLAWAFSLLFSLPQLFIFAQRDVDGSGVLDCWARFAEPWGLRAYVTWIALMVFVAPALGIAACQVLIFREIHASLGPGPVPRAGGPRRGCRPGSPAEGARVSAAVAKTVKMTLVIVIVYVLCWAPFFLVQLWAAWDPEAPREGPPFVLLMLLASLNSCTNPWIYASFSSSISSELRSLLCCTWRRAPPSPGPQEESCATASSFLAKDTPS

Rattus norvegicus [3] = assay: In vivo antiuterotonic activity in the rat uterotonic assay; type: functional, organism-based; conditions: read-out: pA2 (converted)
[4] = Selectivity aUT/aP ratio of the compound; type: functional
How it was run: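 Reciprocal of the ratio of effective doses in the uterotonic in vitro test (mol/L) and the pressor test (mol/kg). Where given in parentheses, the reciprocal of the ratio of the uterotonic in vivo dose (mol/kg) to the pressor dose (mol/kg).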

Rattus norvegicus [5] = species on record: Rattus norvegicus; assay: In vitro antiuterotonic activity in rat oxytocic bioassay in the presence of 1 mM Mg2+; type: functional; conditions: read-out: pA2 (converted)
How it was run: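 Isolated rat uterus in medium containing 1 mM Mg2+, with oxytocin-induced contractions challenged by the antagonist.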

Structure (SMILES): CC[C@H](C)[C@@H]1NC(=O)[C@@H](Cc2ccc(OC)cc2)NC(=O)CC2(CCCCC2)SSC[C@@H](C(=O)N2CCC[C@H]2C(=O)N[C@@H](CCCN)C(=O)NCC(N)=O)NC(=O)[C@H](CC(N)=O)NC(=O)[C@H](CCC(N)=O)NC1=O
Kb (Rattus norvegicus [1]): 11 nM | Kb (Rattus norvegicus [2]): 3.02 nM

Structure (SMILES): CN(CC(=O)N[C@@H](CCCN=C(N)N)C(=O)NCC(N)=O)C(=O)[C@@H]1CSSC2(CCCCC2)CC(=O)N[C@@H](Cc2ccc(O)cc2)C(=O)N[C@@H](Cc2ccccc2)C(=O)N[C@@H](CCC(N)=O)C(=O)N[C@@H](CC(N)=O)C(=O)N1
Kb (Rattus norvegicus [1]): 11.7 nM | Kb (Rattus norvegicus [2]): 112 nM

Structure (SMILES): CC[C@H](C)[C@@H]1NC(=O)C(Cc2ccccc2)NC(=O)CCSSC[C@H](C(=O)N(C)CC(=O)N[C@@H](CCCN=C(N)N)C(=O)NCC(N)=O)NC(=O)[C@H](CC(N)=O)NC(=O)[C@H](CCC(N)=O)NC1=O (stereo in doubt) [listing 1 of 2 here]
Kb (Rattus norvegicus [5]): 10 nM | Kb (Rattus norvegicus [1]): 398 nM | Kb (Rattus norvegicus [2]): 5.01 nM | Kb (Rattus norvegicus [3]): 39.8 nM

Structure (SMILES): CC[C@H](C)[C@@H]1NC(=O)[C@@H](Cc2c[nH]c3ccccc23)NC(=O)CC2(CCCCC2)SSC[C@@H](C(=O)N(C)CC(=O)N[C@@H](CCCN=C(N)N)C(=O)NCC(N)=O)NC(=O)[C@H](CC(N)=O)NC(=O)[C@H](CCC(N)=O)NC1=O (HELM PEPTIDE1{[dW].I.Q.N.C.[Sar].R.G.[am]}|CHEM1{[O=C(CC1(S[*:2])CCCCC1)[*:1]]}$PEPTIDE1,CHEM1,1:R1-1:R1|PEPTIDE1,CHEM1,5:R3-1:R2$$$V2.0)
Kb (Rattus norvegicus [5]): 20 nM | Kb (Rattus norvegicus [1]): 31.6 nM | Kd (Vasopressin V1 receptor): 3.8 nM | pKd (Vasopressin V2 receptor): 3.52 | Kb (Rattus norvegicus [2]): 12.6 nM | Kb (Rattus norvegicus [3]): 31.6 nM

Structure (SMILES): CC[C@H](C)[C@@H]1NC(=O)C(Cc2ccccc2)NC(=O)CC2(CCCCC2)SSC[C@H](C(=O)N(C)CC(=O)N[C@@H](CCCN=C(N)N)C(=O)NCC(N)=O)NC(=O)[C@H](CC(N)=O)NC(=O)[C@H](CCC(N)=O)NC1=O (stereo in doubt)
Kb (Rattus norvegicus [5]): 10 nM | Kb (Rattus norvegicus [1]): 100 nM | Kd (Vasopressin V1 receptor): 8.28 nM | pKd (Vasopressin V2 receptor): 6.51 | Kb (Rattus norvegicus [2]): 10 nM | Kb (Rattus norvegicus [3]): 39.8 nM | Ratio [4]: 10

Structure (SMILES): NC(=O)CC[C@@H]1NC(=O)[C@H](Cc2ccccc2)NC(=O)[C@H](Cc2ccc(O)cc2)NC(=O)CC2(CCCCC2)SSC[C@H](C(=O)N2CCC[C@H]2C(=O)N[C@@H](CCCN=C(N)N)C(=O)NCC(N)=O)NC(=O)[C@H](CC(N)=O)NC1=O
Ratio [4]: 0.6

Now from value to compound, other results behind:

Kd (Vasopressin V1 receptor): 0.32 nM | pKd (Vasopressin V2 receptor): 7.54
Structure (SMILES): CCOc1ccc(CC2NC(=O)CC3(CCCCC3)SSC[C@@H](C(=O)N(C)CC(=O)N[C@@H](CCCN=C(N)N)C(=O)NCC(N)=O)NC(=O)[C@H](CC(N)=O)NC(=O)[C@H](CCC(N)=O)NC(=O)[C@H](Cc3ccccc3)NC2=O)cc1 (stereo in doubt)
Kb (Rattus norvegicus [1]): 10 nM | Kb (Rattus norvegicus [2]): 3.98 nM | Kb (Rattus norvegicus [3]): 79.4 nM | Ratio [4]: 2.5

Kd (Vasopressin V1 receptor): 0.59 nM | pKd (Vasopressin V2 receptor): 6.62
Structure (SMILES): CN(CC(=O)N[C@@H](CCCNC(=N)N)C(=O)NCC(N)=O)C(=O)[C@@H]1CSSC2(CCCCC2)CC(=O)N[C@@H](Cc2ccc(O)cc2)C(=O)N[C@@H](Cc2ccccc2)C(=O)N[C@@H](CCC(N)=O)C(=O)N[C@@H](CC(N)=O)C(=O)N1

Kd (Vasopressin V1 receptor): 13.1 nM | pKd (Vasopressin V2 receptor): 7.46
Structure (SMILES): CCOc1ccc(CC2NC(=O)CC3(CCCCC3)SSC[C@H](C(=O)N(C)CC(=O)N[C@@H](CCCN=C(N)N)C(=O)NCC(N)=O)NC(=O)[C@H](CC(N)=O)NC(=O)[C@H](CCC(N)=O)NC(=O)[C@H]([C@@H](C)CC)NC2=O)cc1 (stereo in doubt)
Kb (Rattus norvegicus [5]): 7.94 nM | Kb (Rattus norvegicus [1]): 398 nM | Kb (Rattus norvegicus [2]): 5.01 nM | Kb (Rattus norvegicus [3]): 31.6 nM | Ratio [4]: 80

Kd (Vasopressin V1 receptor): 8.28 nM | pKd (Vasopressin V2 receptor): 6.74
Structure (SMILES): CC[C@H](C)C1NC(=O)CC2(CCCCC2)SSC[C@@H](C(=O)N(C)CC(=O)N[C@@H](CCCN=C(N)N)C(=O)NCC(N)=O)NC(=O)[C@H](CC(N)=O)NC(=O)[C@H](CCC(N)=O)NC(=O)[C@H](Cc2ccccc2)NC1=O (stereo in doubt)
Kb (Rattus norvegicus [5]): 100 nM | Kb (Rattus norvegicus [1]): 63.1 nM | Kb (Rattus norvegicus [2]): 31.6 nM | Kb (Rattus norvegicus [3]): 251 nM

Kd (Vasopressin V1 receptor): 0.22 nM | pKd (Vasopressin V2 receptor): 6.64
Structure (SMILES): CN(CC(=O)N[C@@H](CCCN=C(N)N)C(=O)NCC(N)=O)C(=O)[C@@H]1CSSC2(CCCCC2)CC(=O)NC(Cc2ccc(O)cc2)C(=O)N[C@@H](Cc2ccccc2)C(=O)N[C@@H](CCC(N)=O)C(=O)N[C@@H](CC(N)=O)C(=O)N1 (stereo in doubt)
Kb (Rattus norvegicus [1]): 10 nM | Kb (Rattus norvegicus [2]): 10 nM | Kb (Rattus norvegicus [3]): 100 nM

Kd (Vasopressin V1 receptor): 0.96 nM | pKd (Vasopressin V2 receptor): 7.01
Structure (SMILES): CN(CC(=O)N[C@@H](CCCN=C(N)N)C(=O)NCC(N)=O)C(=O)[C@@H]1CSSC2(CCCCC2)CC(=O)NC(Cc2ccccc2)C(=O)NC(Cc2ccccc2)C(=O)N[C@@H](CCC(N)=O)C(=O)N[C@@H](CC(N)=O)C(=O)N1 (stereo in doubt)
Kb (Rattus norvegicus [1]): 15.8 nM | Kb (Rattus norvegicus [2]): 7.94 nM | Kb (Rattus norvegicus [3]): 25.1 nM | Ratio [4]: 2

Kd (Vasopressin V1 receptor): 2 nM | pKd (Vasopressin V2 receptor): 6.09
Structure (SMILES): CC[C@H](C)[C@@H]1NC(=O)[C@@H](Cc2ccc(OC)cc2)NC(=O)CC2(CCCCC2)SSC[C@@H](C(=O)N(C)CC(=O)N[C@@H](CCCN=C(N)N)C(=O)NCC(N)=O)NC(=O)[C@H](CC(N)=O)NC(=O)[C@H](CCC(N)=O)NC1=O
Kb (Rattus norvegicus [5]): 6.31 nM | Kb (Rattus norvegicus [1]): 20 nM | Kb (Rattus norvegicus [2]): 2.51 nM | Kb (Rattus norvegicus [3]): 31.6 nM

Kd (Vasopressin V1 receptor): 50.1 nM | pKd (Vasopressin V2 receptor): 6.38
Structure (SMILES): CC[C@H](C)[C@@H]1NC(=O)C(Cc2ccccc2)NC(=O)CCSSC[C@H](C(=O)N(C)CC(=O)N[C@@H](CCCN=C(N)N)C(=O)NCC(N)=O)NC(=O)[C@H](CC(N)=O)NC(=O)[C@H](CCC(N)=O)NC1=O (stereo in doubt) [listing 2 of 2 here]
